Screening results (PubChem BioAssay)
A selection: hits, their analogues and other compounds. The true share with any hit is near 2.1%.
ARFGAP1 inhibitor: inhibits rat ARF GTPase activating protein 1. 360,000 tested, 0.26% active. Q62848. AID 651572. inhibition, % at 16.5 µM. Arfgap1-stimulated ARF1 GTP hydrolysis, GDP FP detection;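 active means inhibition above a per-plate limit, mean inhibition of low control wells plus 3 SD, cut at about 25% in these data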;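 further: 0% = DMSO wells with enzyme and 100% = wells lacking Arfgap1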
Target sequence (Q62848 1-136 limits assumed): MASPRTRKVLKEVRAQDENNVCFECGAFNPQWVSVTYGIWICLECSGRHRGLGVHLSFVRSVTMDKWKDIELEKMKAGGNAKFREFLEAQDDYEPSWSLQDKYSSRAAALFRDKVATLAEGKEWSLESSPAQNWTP
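Assay system: purified rat His6-Arfgap1 residues 1-136 (GAP domain); Reagent: human Δ17 ARF1 bound to GTP; Dosing: 16.5 µM single point, 1.26% DMSO; Times: GTP hydrolysis reaction 2 h at 25 °C; Signal: FP, GDP Alexa 633 tracer displaced from anti-GDP antibody, 620/688 nm; Measure: % inhibition from polarization.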
APOBEC3G inh: APOBEC3G (human) deaminase inhibition; Q9HC16; recombinant A3G, ssDNA deamination FAM/TAMRA fluorescence; inhibition, % at 20 µM; 330,000 tested, 0.28% active; AID 493012;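 active means inhibition of at least 40% at 20 µM, with no more than 30% in the related APOBEC3A deaminase screen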;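 further: plate controls were DMSO wells with A3G for no effect and wells lacking A3G enzyme for full effect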
Mot1-301 SUMO: SUMOylation pathway inhibition by Mot1-301 growth rescue; S. cerevisiae Mot1-301 growth rescue, ATP luminescence, 38.5C; percent above DMSO median, 100 means doubled; growth rescue, % at 18.8 µM; 320,000 tested, 1% active; AID 2716;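 active means every valid replicate shows activation above 250% relative to neutral control wells; inactive means the rest, any valid replicate at or below 250%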;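 further: OY570 slx delta 5 strain wells were the positive control but not used for scaling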
Statin myotox sup: suppressors of simvastatin-induced myotoxicity in C2C12 myotubes; rescue of ATP level, % at 7.49 µM; AID 602340; ATP luminescence, 48 h; scaled: DMSO 0, geranylgeraniol control 100; 330,000 tested, 0.78% active;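 active means mean ATP rescue above about 67%, or every replicate alone reaching that limit, limit read from the data, passing the limit was not always enough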;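 further: myotubes were challenged with 10 µM simvastatin during compound exposure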
APOBEC3A inh: human APOBEC3A DNA deaminase inhibition | AID 493011 | inhibition, % at 20 µM | P31941 | recombinant A3A, FAM/TAMRA ssDNA deamination fluorescence | 330,000 tested, 0.41% active;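 active means at least 40% inhibition at 20 µM here, with at most 30% in a related deaminase screen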;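 further: plate controls were A3A with DMSO for no effect and wells lacking A3A enzyme for full effect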
Target sequence (P31941 whole entry, looked up): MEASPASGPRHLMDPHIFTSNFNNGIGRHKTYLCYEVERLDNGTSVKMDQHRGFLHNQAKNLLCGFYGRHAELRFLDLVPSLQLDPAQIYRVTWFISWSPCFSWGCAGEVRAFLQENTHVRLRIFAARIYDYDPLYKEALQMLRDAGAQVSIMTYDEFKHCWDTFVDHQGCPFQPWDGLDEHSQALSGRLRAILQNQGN
ASAP1 GAP inh: inhibitors of human ASAP1 ArfGAP activity | inhibition, % at 16.5 µM | AID 624377 | ASAP1-stimulated ARF1 GTP hydrolysis, GDP FP detection | 360,000 tested, 0.19% active | Q9ULH1; in the data active means inhibition above about 25%;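 further: 0% = vehicle with enzyme and substrate and 100% = no enzyme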
Active calls of the source: *; · = not tested or not shown.

SMILES	ARFGAP1 inhibitor	APOBEC3G inh	Mot1-301 SUMO	Statin myotox sup	APOBEC3A inh	ASAP1 GAP inh
COCCOc1cc(-n2cccc2)c(Cl)cc1Cl	3.5	2.0	1.3	11.0	2.6	-2.1
Cc1cccc(S(=O)(=O)N[C@H]2CC[C@H](CCNC(=O)c3cnccn3)O[C@H]2CO)c1	·	·	·	-5.1	·	·
CCOC(=O)C1=C(C)N[C@@]2(O)c3ccccc3C(=O)[C@@]12O	-2.2	0.8	-14.5	129.7*	4.5	1.5
C[C@@H]1CN([C@H](C)CO)C(=O)Cc2cc(NS(C)(=O)=O)ccc2O[C@@H]1CN(C)Cc1ccc(-c2ccccc2)cc1	·	·	·	94.8*	·	·
COc1cccc(C#Cc2ccc3c(c2)O[C@H](CN(C)C)[C@@H](C)CN([C@H](C)CO)S3(=O)=O)c1	·	·	·	7.1	·	·
C[C@H](CO)N1C[C@H](C)[C@@H](CN(C)Cc2ccc(Cl)c(Cl)c2)Oc2ccc(NC(=O)Cc3ccccc3)cc2CC1=O	·	·	·	85.7*	·	·
CCS(=O)(=O)Nc1ccc2c(c1)C(=O)N(C)C[C@@H](OC)[C@H](C)CN(CCC(F)(F)F)[C@H](C)CO2	·	·	·	-6.7	·	·
C[C@H]1CN([C@@H](C)CO)C(=O)Cc2cc(NC(=O)CCCCCC(=O)Nc3ccccc3N)ccc2O[C@H]1CN(C)Cc1ccc(-c2ccccc2)cc1	·	·	·	142.3*	·	·
Cc1ccc(C(=O)N/C(=C\c2sccc2C)C(=O)NCc2ccncc2)cc1	0.9	-8.2	120.0	·	-5.0	-12.5
COc1ccc(-n2nnnc2SCC#CCO)cc1	5.4	-3.1	6.0	-4.8	-2.0	4.9
Cc1cccc(-c2ccc([C@@H]3[C@@H](CO)N4CCCCN(C(=O)NC(C)C)C[C@@H]34)cc2)c1	·	·	·	-2.1	·	·
COc1ccc(C(=O)Nc2cccc3nc(C)ccc23)cc1OC	1.6	-10.0	548.7*	27.6	-4.5	13.4
O=C(Nc1cccc(Cl)c1)N1C[C@H]2[C@@H](c3ccccc31)[C@@H](CO)N2C(=O)C1CC1	·	·	·	-6.8	·	·
C[C@H](CO)N1C[C@H](C)[C@@H](CN(C)CC2CCCC2)Oc2ncc(C#Cc3ccncc3)cc2C1=O	·	·	·	102.6*	·	·
C[C@H](CO)N1C[C@H](C)[C@H](CN(C)S(=O)(=O)c2cccs2)Oc2ccc(NS(=O)(=O)c3ccc(F)cc3)cc2C1=O	·	·	·	28.8	·	·
O=C(Cn1c(=O)c2sccc2n(Cc2cccc([N+](=O)[O-])c2)c1=O)NCCc1ccccc1	1.7	-5.3	883.7*	·	-3.7	7.4
CC(=O)C1=C(C)Nc2ncnn2C1c1ccc(O)cc1 (stereo not given)	11.8	-11.2	-17.2	-2.7	-2.1	-14.9
CN1CCN(c2ccc(NC(=O)c3ccc(-c4ccc(Cl)cc4)o3)cc2)CC1	11.7	-4.4	25.6	2.6	1.4	11.5
CCCc1n(CC(O)COCC2CC=CCC2)c2ccccc2[n+]1C (stereo not given)	13.2	9.5	205.6	-18.4	36.7	5.5
C=CCNC(=O)c1c(CSc2ccc(Cl)cc2)noc1C(=O)NCCC	1.6	-3.2	0.6	-9.1	-3.0	5.3
Cc1cc(C)n(CC(O)COc2cccc(OCC(O)Cn3nc(C)cc3C)c2)n1 (stereo not given)	7.9	-5.7	22.7	91.0*	-1.5	6.8
Cc1n[nH]c(=S)n(/N=C/c2cccc([N+](=O)[O-])c2)c1=O	0.6	-4.5	-5.5	·	1.2	12.8
COc1ncccc1C(=O)NC1CCCc2c1cnn2-c1ccc(C)c(C)c1 (stereo not given)	-3.6	-6.0	-20.3	7.9	-6.5	2.9
CC(=O)c1cccc(NC(=O)Nc2cccnc2)c1	1.7	-5.3	-19.5	81.0*	-2.4	3.5
COc1ccc(-c2ccc3c(c2)[C@H]2[C@H](CCN2C(=O)c2cnccn2)[C@H](CO)N3)cc1	·	·	·	-23.0	·	·
SMILES	ARFGAP1 inhibitor	APOBEC3G inh	Mot1-301 SUMO	Statin myotox sup	APOBEC3A inh	ASAP1 GAP inh
CC(C)(C)OC(=O)NCC1CCC(C(=O)NC[C@H](CC(=O)O)c2ccc(Cl)cc2)CC1 (stereo not given in full)	7.4	-7.4	336.5*	6.9	-5.6	5.1
Cc1ccccc1CSCCNC(=O)CCSc1ccccc1	-9.6	-1.2	321.9*	0.5	1.3	6.4
CCOC(=O)N1CCN(c2c(N3CCN(c4cc(C)ccc4C)CC3)c(=O)c2=O)CC1	-10.3	-9.1	-10.7	101.8*	-5.6	0.8
Cc1ccc([C@@H]2CC=C(C(=O)O)[C@H](c3ccc(Cl)cc3)N2S(=O)(=O)c2ccccc2C)cc1	-14.2	-10.0	255.0*	-1.3	-6.1	-14.0
C[C@H]1CN([C@@H](C)CO)C(=O)Cc2cc(NS(=O)(=O)c3cn(C)cn3)ccc2O[C@@H]1CN(C)Cc1ccncc1	·	·	·	-0.4	·	·
C=CCNC(=S)Nc1ccc2nsnc2c1	8.8	2.2	-8.4	·	1.4	-7.8
